Experimental data published in ChEMBL document CHEMBL1144710, “epigenetic multiple ligands: mixed histone/protein methyltransferase, acetyltransferase, and class III deacetylase (sirtuin) inhibitors” (J Med Chem, 2008).
Activity calls are given as the source filed them. Unless noted, the rule behind the calls is not given here.

Key:
U-937 [1] = experiment: Induction of cell cycle arrest in human U937 cells at 25 uM after 30 hrs; assay type: functional, cell-based
Procedure, shortened: (§1)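 U937 cells in RPMI with 10% fetal calf serum, HEPES and glutamine, kept at 200000 cells/mL; treated at 25 µM for 30 h, then the distribution across cell cycle phases was analysed.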

U-937 [2] = experiment: Induction of apoptosis in human U937 cells at 25 uM after 30 hrs; assay type: functional
Procedure, shortened: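 Apoptosis read as caspase 3 activation by FACS, in U937 cells (RPMI, 10% fetal calf serum, 200000 cells/mL) exposed to 25 µM for 30 h.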

U-937 [3] = experiment: Induction of granulocytic differentiation in human U937 cells assessed as CD11c expression at 5 uM after 30 hrs; assay type: functional
Procedure, shortened: (§2)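 U937 cells treated for 30 h, then stained with PE-conjugated CD11c (PE mouse IgG1 as control) for 30 min at 4 °C in the dark and resuspended in PBS with PI (0.25 µg/mL). Read-out is percent CD11c-positive/PI-negative cells, with dead PI-positive cells excluded. Coloured compounds limited the top dose to 5 µM or lower.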

U-937 [4] = experiment: Induction of granulocytic differentiation in human U937 cells assessed as CD11c expression at 25 uM after 30 hrs; assay type: functional; procedure, shortened: as §2
U-937 [5] = experiment: Cell cycle arrest in human U937 cells assessed as accumulation at G1/G2 phase at 25 uM after 30 hrs; assay type: functional, cell-based; procedure, shortened: as §1
U-937 [6] = experiment: Induction of granulocytic differentiation in human U937 cells assessed as CD11c expression at 1 uM after 30 hrs; assay type: functional; procedure, shortened: as §2
RmtA = RmtA (Emericella nidulans, UniProt Q5VLE3); experiment: Inhibition of Aspergillus nidulans RmtA
Procedure, shortened: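 Enzyme was GST-RmtA fusion expressed in E. coli BL21 and glutathione-affinity purified (500 ng), preincubated with compound for 15 min at room temperature. Then 20 µg chicken erythrocyte core histones and 0.55 µCi [3H]AdoMet were added, 30 min at 30 °C. Stopped with 25% TCA, filtered, counted by liquid scintillation.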

[7] = molecular target: Protein arginine N-methyltransferase 1 (Homo sapiens) (UniProt Q99873); experiment: Inhibition of human recombinant PRMT1 assessed as histone H4 methylation at 50 uM
[8] = molecular target: Protein arginine N-methyltransferase 1 (Homo sapiens) (UniProt Q99873); experiment: Inhibition of human recombinant PRMT1 assessed as nuclear ribonucleoprotein Npl3p methylation at 100 uM
Procedure, shortened: (§3)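 Recombinant enzymes (0.2 µg) with substrate (0.5 µg: Npl3p for PRMT1, PABP1 for CARM1, histone H3 for SET7), 0.5 µM [3H]AdoMet and 100 µM compound in PBS pH 7.4 with 3.3% v/v DMSO, 90 min at 30 °C. Products separated by 10% SDS-PAGE, transferred to PVDF, detected by fluorography on film overnight.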

[9] = molecular target: T1, Histone-arginine methyltransferase CARM1 (Homo sapiens) (UniProt Q86X55); experiment: Inhibition of human recombinant CARM1 assessed as poly(A) binding protein 1 methylation at 100 uM; procedure, shortened: as §3
T1 sequence (whole entry): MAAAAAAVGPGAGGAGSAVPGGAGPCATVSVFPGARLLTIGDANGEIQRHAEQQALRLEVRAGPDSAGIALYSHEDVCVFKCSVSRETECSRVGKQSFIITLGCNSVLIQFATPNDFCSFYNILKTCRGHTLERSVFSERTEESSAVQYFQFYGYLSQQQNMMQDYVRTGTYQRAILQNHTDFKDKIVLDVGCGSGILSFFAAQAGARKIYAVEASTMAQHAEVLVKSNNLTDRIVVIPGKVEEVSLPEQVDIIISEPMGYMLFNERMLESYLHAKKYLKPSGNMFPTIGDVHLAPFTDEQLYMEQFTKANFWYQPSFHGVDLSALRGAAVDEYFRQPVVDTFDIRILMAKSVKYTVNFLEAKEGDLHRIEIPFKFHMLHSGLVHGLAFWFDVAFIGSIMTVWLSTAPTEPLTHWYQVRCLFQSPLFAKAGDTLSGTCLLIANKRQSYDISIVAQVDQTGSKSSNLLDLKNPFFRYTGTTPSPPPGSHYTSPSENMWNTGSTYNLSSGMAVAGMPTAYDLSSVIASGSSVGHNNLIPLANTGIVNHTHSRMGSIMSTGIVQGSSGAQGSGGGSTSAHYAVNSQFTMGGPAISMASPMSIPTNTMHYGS

[10] = molecular target: T2, Histone-lysine N-methyltransferase SETD7 (Homo sapiens) (UniProt Q8WTS6); experiment: Inhibition of human recombinant SET7 assessed as histone H3 protein methylation at 100 uM; procedure, shortened: as §3
T2 sequence (whole entry): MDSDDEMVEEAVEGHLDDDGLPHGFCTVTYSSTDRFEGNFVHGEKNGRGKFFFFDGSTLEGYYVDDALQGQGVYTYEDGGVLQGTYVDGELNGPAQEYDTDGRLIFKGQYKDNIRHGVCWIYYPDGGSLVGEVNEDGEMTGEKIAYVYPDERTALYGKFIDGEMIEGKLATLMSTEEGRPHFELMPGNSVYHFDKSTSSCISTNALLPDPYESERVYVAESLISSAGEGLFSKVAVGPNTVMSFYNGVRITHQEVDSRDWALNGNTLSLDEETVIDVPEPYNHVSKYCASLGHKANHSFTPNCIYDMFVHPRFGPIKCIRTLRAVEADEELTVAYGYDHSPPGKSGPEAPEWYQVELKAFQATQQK

U-937 [11] = experiment: Inhibition of histone H3K4 methylation in human U937 cells at 50 uM after 24 hrs; assay type: functional, cell-based
Procedure, shortened: (§4)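 U937 cells treated at 50 µM for 24 h. Histones extracted with Triton buffer, then 0.2 M HCl overnight at 4 °C. 3–10 µg run on 15% SDS-PAGE and immunoblotted with anti-monomethyl-H3K4, monomethyl-H4R3 or dimethyl-H3R17 (1:500, overnight 4 °C), ECL detection. Loading controls: total H4 (H3K4), Ponceau Red (Arg marks).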

U-937 [12] = experiment: Inhibition of histone H4R3 methylation in human U937 cells at 50 uM after 24 hrs; assay type: functional, cell-based; procedure, shortened: as §4
U-937 [13] = experiment: Inhibition of histone H3R17 methylation in human U937 cells at 50 uM after 24 hrs; assay type: functional, cell-based; procedure, shortened: as §4
U-937 [14] = experiment: Inhibition of human p300/CBP in U937 cells at 50 uM assessed as histone H3 acetylation; assay type: cell-based
Procedure, shortened: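 Source was U937 nuclear extract (10 µg per assay) as p300/CBP HAT, with histone H3 substrate and compound at 50 µM or DMSO control for 90 min. Acetyl-H3 detected by indirect ELISA, quantified against acetylated H3 peptide standard curves, […].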

[15] = molecular target: T3, NAD-dependent protein deacetylase sirtuin-1 (Homo sapiens) (UniProt Q96EB6); experiment: Inhibition of human SIRT1 at 25 uM
T3 sequence (whole entry): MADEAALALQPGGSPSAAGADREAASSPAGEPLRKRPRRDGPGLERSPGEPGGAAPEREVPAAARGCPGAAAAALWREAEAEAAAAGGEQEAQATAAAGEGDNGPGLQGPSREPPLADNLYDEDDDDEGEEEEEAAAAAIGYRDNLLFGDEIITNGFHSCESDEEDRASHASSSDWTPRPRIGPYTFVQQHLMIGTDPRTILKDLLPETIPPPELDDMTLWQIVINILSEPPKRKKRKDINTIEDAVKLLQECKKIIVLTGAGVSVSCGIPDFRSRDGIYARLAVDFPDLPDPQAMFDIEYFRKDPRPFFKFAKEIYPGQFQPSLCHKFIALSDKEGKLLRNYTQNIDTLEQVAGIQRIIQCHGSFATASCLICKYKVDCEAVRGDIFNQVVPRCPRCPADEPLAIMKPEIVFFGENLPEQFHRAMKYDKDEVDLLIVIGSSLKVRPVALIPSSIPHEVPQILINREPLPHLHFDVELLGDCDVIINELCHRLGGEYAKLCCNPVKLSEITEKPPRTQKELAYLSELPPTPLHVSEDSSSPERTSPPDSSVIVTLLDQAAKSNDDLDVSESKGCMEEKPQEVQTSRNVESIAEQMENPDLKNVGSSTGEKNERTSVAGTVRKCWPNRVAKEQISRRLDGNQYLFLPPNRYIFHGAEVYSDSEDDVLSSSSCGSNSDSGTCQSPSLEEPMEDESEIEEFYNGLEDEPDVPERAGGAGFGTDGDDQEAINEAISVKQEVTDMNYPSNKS
Procedure, shortened: (§5)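 Fluorescent two-stage assay. SIRT1 (1 U/well) or SIRT2 (5 U/well) with Fluor de Lys-SIRT1/2 substrate, NAD+ and compound at 25 µM, 37 °C for 2 h. Developer II containing nicotinamide then stopped the reaction and generated signal, read at ex 360/em 460 nm.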

[16] = molecular target: T4, NAD-dependent protein deacetylase sirtuin-2 (Homo sapiens) (UniProt Q8IXJ6); experiment: Inhibition of human SIRT2 at 25 uM; procedure, shortened: as §5
T4 sequence (whole entry): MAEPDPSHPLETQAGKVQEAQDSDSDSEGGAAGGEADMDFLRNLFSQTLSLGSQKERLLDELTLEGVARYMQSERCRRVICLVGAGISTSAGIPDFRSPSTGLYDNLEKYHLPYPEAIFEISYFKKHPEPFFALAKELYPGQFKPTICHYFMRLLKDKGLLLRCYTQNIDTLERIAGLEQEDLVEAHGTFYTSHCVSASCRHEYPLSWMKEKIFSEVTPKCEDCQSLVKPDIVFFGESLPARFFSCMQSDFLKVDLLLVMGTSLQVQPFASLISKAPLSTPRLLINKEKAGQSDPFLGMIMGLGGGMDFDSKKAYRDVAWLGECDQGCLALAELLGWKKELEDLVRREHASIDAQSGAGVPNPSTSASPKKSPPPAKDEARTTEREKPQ

Sequence of Protein arginine N-methyltransferase 1 (Homo sapiens) (Q99873 whole entry, looked up): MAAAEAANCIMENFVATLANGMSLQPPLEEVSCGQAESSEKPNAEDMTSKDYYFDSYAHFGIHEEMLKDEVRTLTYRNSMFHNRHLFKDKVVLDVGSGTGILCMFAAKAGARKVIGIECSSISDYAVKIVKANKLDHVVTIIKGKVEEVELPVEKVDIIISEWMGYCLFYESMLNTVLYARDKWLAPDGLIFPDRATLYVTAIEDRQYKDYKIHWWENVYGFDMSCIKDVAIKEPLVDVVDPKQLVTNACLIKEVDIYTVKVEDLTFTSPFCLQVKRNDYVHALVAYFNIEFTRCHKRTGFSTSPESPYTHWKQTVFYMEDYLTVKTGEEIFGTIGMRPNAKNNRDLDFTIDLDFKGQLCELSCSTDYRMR
Sequence of RmtA (Q5VLE3 whole entry, the tested form may be a part): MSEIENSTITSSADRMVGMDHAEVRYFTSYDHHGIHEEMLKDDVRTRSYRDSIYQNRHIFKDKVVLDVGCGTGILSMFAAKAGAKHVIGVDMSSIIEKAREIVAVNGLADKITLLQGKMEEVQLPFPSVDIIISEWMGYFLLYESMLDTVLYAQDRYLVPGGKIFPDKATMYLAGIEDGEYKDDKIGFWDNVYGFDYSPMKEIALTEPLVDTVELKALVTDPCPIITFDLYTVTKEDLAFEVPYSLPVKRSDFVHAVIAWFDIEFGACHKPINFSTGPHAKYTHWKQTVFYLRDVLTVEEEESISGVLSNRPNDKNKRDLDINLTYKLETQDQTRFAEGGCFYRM

Row | IC50 (RmtA) [µM] | inhibition [7] [%] | Activity [8] | Activity [9] | Activity [10] | inhibition [15] [%] | inhibition [16] [%] | Structure (SMILES) | Activity (U-937 [1]) | Activity (U-937 [2]) [%] | Activity (U-937 [3]) [%] | Activity (U-937 [4]) [%] | Activity (U-937 [5]) | Activity (U-937 [6]) [%] | Activity (U-937 [11]) | Activity (U-937 [12]) | Activity (U-937 [13]) | inhibition (U-937 [14]) [%]
1 | – | – | – | – | – | – | – | COc1cc(/C=C/C(=O)CC(=O)/C=C/c2ccc(O)c(OC)c2)ccc1O [CURCUMIN] | inactive | 8.5 | 25.3 | 25 | – | – | – | – | – | –
2 | 10 | 60 | Active | Active | Active | 73 | 48 | O=C(/C=C/c1cc(Br)c(O)c(Br)c1)c1cccc(C(=O)/C=C/c2cc(Br)c(O)c(Br)c2)c1 | – | 42.6 | – | – | Active | 38.8 | Active | Active | Active | 83
